# ROMK mod: human ROMK K+ channel modulation, primary screen; P48048; Tet-inducible ROMK, thallium flux fluorescence; actives lie on both sides; B-score at 10 µM; 2% of 130,000 active; AID 1918;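 active = signal ratio slope over the read window, or its plate-corrected B-score, at least 3 SD from the plate mean, either direction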;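 note: B-score of the F/F0 ratio slope over 7 to 12 s after thallium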
# PKD1 inh: PKD1 (human) kinase inhibition. 0.056% of 200,000 active. inhibition, % (test concentration not listed). PKD1 kinase fluorescence polarization assay. Q15139; in the data active = inhibition above about 50%
# Rad51 HR inh: blocks human Rad51 in homologous recombination | hRad51 DNA strand exchange, fluorescence dequenching | 0.085% of 200,000 active | Q06609 | inhibition, % at 10 µM;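 active = inhibition above 40% at the single screening dose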;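 note: 0% = DMSO control wells and 100% = blanks with heterologous ssDNA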
#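 Read-out basis: percent inhibition relative to plate controls and blanks / Assay system: human Rad51 nucleoprotein filaments preassembled on unlabelled ssDNA / Timing: filaments 15 min 37 °C, then compound 30 min / Control set: per-plate controls and blanks / Technique: fluorescence dequenching at 485/520 nm / Compound: 10 µM final, single point / Also added: Fluorescein- and BHQ1-tagged 47-mer duplex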
# Cl transport mod: modulates chloride dependent transport by human KCC2 | Q9H2X9 | KCC2 cells, thallium flux FluoZin-2 fluorescence | B-score of Tl+ flux slope (higher = more flux/activation; lower = inhibition) at 10 µM | 2.2% of 190,000 active | AID 1456;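 active = thallium flux slope and its plate-corrected score both differing from the plate sample mean at a set confidence after two filtering rounds, in either direction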;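 note: slope of fluorescence scaled to starting intensity during 10 to 20 s after thallium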
# ROMK hit retest: confirmation of human ROMK potassium channel modulators; ROMK thallium flux, fluorescence ratio; active compounds read low; normalized thallium flux (F/F0 slope) at 10 µM; shares compounds with ROMK mod; 54% of 3,000 active;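 active = Flux at 10 µM at least 3 SD below or above vehicle control mean in one or both replicates; inconclusive = no clear call, values can overlap the other calls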
# The depositor's hits bear a star; ? = inconclusive; · = not tested or not shown. This is a sample that favours compounds with a hit; in the whole collection about 3% have one here.
SMILES,ROMK mod,PKD1 inh,Rad51 HR inh,Cl transport mod,ROMK hit retest
NC1CCN(c2c(F)cc3c(=O)c(C(=O)O)cn(C4CC4)c3c2Cl)C1 (stereo not given),·,·,-6,-0.21,·
CN1C(=O)/C(=C/c2ccccc2OCc2cccc(F)c2)NC1=S,·,14,-1,·,·
FC(F)(F)c1cccc(Cn2c3[n+](c4ccc(C(F)(F)F)cc42)CCCCC3)c1,-2,3,6,-0.033,·
O=C1C2C(c3cccc(/C=C/c4ccccc4)c3)CC=CC2C(c2ccc(C(F)(F)F)cc2)N1Cc1ccccc1 (stereo not given),·,·,4,0.046,0.087
Cc1cccc(-c2nc3c(c(=O)c4ccccc4n3C)c(=O)n2-c2ccccc2)c1,·,·,4,-0.48,·
COc1ccc(Cc2n[nH]c(=S)o2)cc1,-0.4,-5,17,-2,·
CCNC(=S)NNC(=O)c1cc(-c2cccc(OC)c2)nc2ccccc12,0.14,-10,-8,-0.81,·
CC(CC(=O)O)Nc1ccccc1O (stereo not given),0.029,-5,8,-0.12,0.08
Oc1c(Br)cc(Br)cc1C=Nc1ccc2c(c1)OCO2,3.4*,-7,-54,-0.51,0.11*
COc1cc(/C=C(/C#N)C(=O)Nc2ccccc2)ccc1OCc1ccc(C(=O)O)cc1,-2.5*,6,4,-3,0.053*
O=C(O)CC(NC(=O)C1CCCCC1)c1ccc(OC2CCCC2)cc1 (stereo not given),-0.015,-2,28,0.032,·
S=C(CN1CCCC1=S)NCCc1ccccc1,·,·,·,0.85,0.078
CCNC(=O)CSc1nnc(-c2ccccc2Br)n1-c1cccc(C(F)(F)F)c1,·,-13,1,-0.14,·
CC(C)[C@H](NC(=O)c1ccco1)C(=O)NC12CC3CC(CC(C3)C1)C2,-0.97,0,4,-0.38,·
O=c1cc2c(nn1Cc1cccc([N+](=O)[O-])c1)-c1ccccc1CC2,-8.3*,6,11,-0.35,0.053*
CCc1ccc2nc(N3C(=O)c4oc5ccccc5c(=O)c4C3c3ccc(OC)c(OC)c3)sc2c1 (stereo not given),·,1,-5,-0.82,·
O=S(=O)(NCCC1=CCCCC1)c1cccc(S(=O)(=O)N2CCOCC2)c1,·,-1,-1,-3.9,·
O=C(NCCc1ccccc1F)C1CCCN1S(=O)(=O)c1ccc2ccccc2c1 (stereo not given),-3.5*,0,1,-2.2,0.056*
Cc1ccc2sc(NC(=O)CN3C(=O)c4ccccc4C3=O)nc2c1C,0.15,-4,·,2.1,·
COc1ccc(NC(=O)Nc2ccc(F)cc2)c(C)c1,-2.1*,-5,2,0.53,0.075
N#C/C(=C\c1ccc(O)cc1)C(=O)N1CCCC1,·,·,0,0.83,·
Cc1[nH]c(=O)[nH]c(=O)c1S(=O)(=O)N1CCN(c2ccccc2F)CC1,·,-6,3,-0.71,·
Cc1ccccc1C(=O)Nc1cccc(C(=O)N/N=C/c2cc(Cl)cc([N+](=O)[O-])c2O)c1,1.7,1,·,-0.67,·
CCOC(=O)C1CCCN(C(=O)c2cccc(NC(=O)C(CC)CC)c2)C1 (stereo not given),0.98,4,5,0,·
CC(C)c1nc2sc3c(=O)[nH]c(=S)[nH]c3c2c2c1CCCC2,·,·,0,-1.5,·
SMILES,ROMK mod,PKD1 inh,Rad51 HR inh,Cl transport mod,ROMK hit retest
O=C(CS(=O)(=O)Cc1ccccc1)N1CCN(c2cccc(C(F)(F)F)c2)CC1,-3.2*,-4,-10,-1.2,?
CCCCc1ccc(N/C(N)=N/c2nc(C)cc(C)n2)cc1,·,·,-1,-3.7,0.057*
C=CCOC(=O)c1cn(CC)c2nc(C)ccc2c1=O,0.14,-6,-6,-0.54,·
COc1ccc(S(=O)(=O)N(CCc2ccccc2)CC(N)=O)cc1,0.28,-6,-4,-2.1,·
CC(C)CCNC(=O)NC(=O)CSc1ncccn1,0.21,3,0,0.94,·
COc1cccc(N2CC(O)=C(c3nc4ccccc4s3)C2=N)c1,3.3*,-8,-4,1,?
O=C(CCC1CCCCC1)NNC(=O)NC12CC3CC(CC(C3)C1)C2,-3.1*,5,0,0.36,0.071
COC(=O)c1ccc(C(C(=O)NCc2ccccc2)N(Cc2ccco2)C(=O)c2cnccn2)cc1 (stereo not given),-0.11,-13,7,·,·
CN(C)c1ccc(NC(=O)COC(=O)Cn2nnc3ccccc32)cc1,·,2,-9,0.01,·
CCN1CCN(CCNC(=O)c2ccc3c(c2)N(Cc2ccc(F)cc2)C(=O)/C(=C/c2ccccc2)S3)CC1,-3.1*,4,27,-1.8,0.073
CCNc1c([N+](=O)[O-])ncn1C,1,-11,-1,·,·
COc1cc(/C=C(\C#N)c2nc3ccccc3[nH]2)ccc1OC(=O)c1ccco1,-0.96,19,-12,-1.5,·
O=C(CSc1nnc(-c2ccc(S(=O)(=O)N3CCCC3)cc2)n1CC1CCCO1)NC1CC1 (stereo not given),·,0,-10,0.33,0.091
CSc1cccc(NC(=O)C2CCCN(S(=O)(=O)c3ccc(F)cc3)C2)c1 (stereo not given),-0.012,2,-5,-0.58,·
C=CCN1C(c2ccc(Br)cc2)=CS/C1=C(/C#N)c1nnc(N2CCOCC2)n1-c1ccccc1,-3.9*,-7,·,-2.7,0.057*
COc1ccc(N2CCc3c(C)nc4c(OC)cc(OC)cc4c32)c(OC)c1,·,-18,·,-0.8,0.061*
COc1ccc(CC(=O)NCCc2ccc(S(N)(=O)=O)cc2)cc1,1.5*,1,·,1.9,0.085
COCCNC(=O)/C(C#N)=C/c1c(F)cccc1Cl,-3.7*,-2,4,0.22,0.037*
CCc1nnc(NC(=O)/C=C/c2cccs2)s1,·,1,-13,0.072,·
Cc1cc(N2CCOCC2)ccc1/C=C1\NC(=O)N(CC(=O)Nc2ccccc2C)C1=O,0.75*,-7,·,-0.0073,?
COc1ccccc1N1C(=O)C2C(C(=O)c3ccccc3)=NN(c3ccccc3)C2C1=O (stereo not given),·,·,-11,-1.7,0.063*
O=C(CSc1nnc(-c2ccco2)o1)c1ccccc1,·,11,-4,-0.22,0.074
CN(C)S(=O)(=O)Oc1cccc(C(=O)Nc2ccc(Cl)cc2)c1,·,-13,0,-1.2,0.074
Cc1c(Br)c([N+](=O)[O-])nn1CC(=O)Nc1c(C)n(C)n(-c2ccccc2)c1=O,·,2,·,-0.74,·
N#C/C(=C(/O)c1ccc(Cl)c([N+](=O)[O-])c1)c1nc2ccccc2[nH]1,·,·,-8,-0.1,·
SMILES,ROMK mod,PKD1 inh,Rad51 HR inh,Cl transport mod,ROMK hit retest
CCOC(=O)CN1C(=O)CN(c2ccc(C)cc2)C1=O,·,-2,2,-0.31,·
C=CCn1c2ccccc2c2nnc(SCCCn3c(=O)[nH]c4ccccc43)nc21,·,-2,6,0.071,0.065*
CCOC(=O)CNC(=O)c1sc(NC(=O)c2ccccc2F)nc1C,·,3,·,0.41,·
O=c1oc2ccccc2cc1-c1nc(-c2cccs2)cs1,-4.5*,0,-2,-0.034,0.018*
COc1ccc(CNC(=O)c2ccc(N3CCC4(CC3)CC(c3ccc(Cl)cc3)=NO4)c(N)c2)cc1,·,·,0,·,·
O=S(=O)(NCc1ccco1)c1ccc(Cl)nc1,-0.89,-1,-18,0.001,·
N#C/C(=C\c1ccccc1)C(=O)Nc1cc(S(=O)(=O)N2CCOCC2)ccc1N1CCCC1,·,-5,2,-0.85,0.056*

# Screening results (PubChem)
